The test system of one experiment is Rattus norvegicus. Kind of experiment: Pressor activity in anesthetized vagotomized-ganglionic blocked rat model administered as bolus injection relative to [Ile5]angiotensin 2. Type of experiment: functional. A digest of the protocol: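 Anesthetized, vagotomized rats. Ganglion block with mecamylamine hydrochloride, 0.3 mg/100 g subcutaneous in 10% polyvinylpyrrolidone. Analogues given as bolus injections in a 2+2 assay against angiotensin II standard (MRC Research Standard A, 70/302). Mean ± SEM, with the number of experiments given.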

A further experiment addresses T1, Angiotensin II receptor (Rattus norvegicus, UniProt P29089+P25095+P35351).
T1 sequence (P29089 whole entry): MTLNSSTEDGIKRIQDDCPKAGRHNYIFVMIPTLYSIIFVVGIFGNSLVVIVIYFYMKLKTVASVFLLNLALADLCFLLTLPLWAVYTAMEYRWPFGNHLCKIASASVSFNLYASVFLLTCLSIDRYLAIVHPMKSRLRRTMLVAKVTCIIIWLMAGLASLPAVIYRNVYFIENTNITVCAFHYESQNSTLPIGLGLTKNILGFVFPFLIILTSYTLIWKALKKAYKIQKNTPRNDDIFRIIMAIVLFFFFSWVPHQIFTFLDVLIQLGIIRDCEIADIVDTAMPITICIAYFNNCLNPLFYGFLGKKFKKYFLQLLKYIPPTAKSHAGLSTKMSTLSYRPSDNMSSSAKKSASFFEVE
T1 sequence (P25095 whole entry): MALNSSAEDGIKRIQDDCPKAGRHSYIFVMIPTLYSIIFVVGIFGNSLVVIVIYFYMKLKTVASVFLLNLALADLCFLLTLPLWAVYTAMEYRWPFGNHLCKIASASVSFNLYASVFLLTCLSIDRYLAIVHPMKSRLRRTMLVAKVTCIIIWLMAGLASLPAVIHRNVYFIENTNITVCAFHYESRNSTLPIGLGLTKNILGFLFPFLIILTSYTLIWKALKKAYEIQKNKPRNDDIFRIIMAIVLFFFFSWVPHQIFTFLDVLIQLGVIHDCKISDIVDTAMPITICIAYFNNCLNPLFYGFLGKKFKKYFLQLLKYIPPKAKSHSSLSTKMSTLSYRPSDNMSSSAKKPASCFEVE
T1 sequence (P35351 whole entry): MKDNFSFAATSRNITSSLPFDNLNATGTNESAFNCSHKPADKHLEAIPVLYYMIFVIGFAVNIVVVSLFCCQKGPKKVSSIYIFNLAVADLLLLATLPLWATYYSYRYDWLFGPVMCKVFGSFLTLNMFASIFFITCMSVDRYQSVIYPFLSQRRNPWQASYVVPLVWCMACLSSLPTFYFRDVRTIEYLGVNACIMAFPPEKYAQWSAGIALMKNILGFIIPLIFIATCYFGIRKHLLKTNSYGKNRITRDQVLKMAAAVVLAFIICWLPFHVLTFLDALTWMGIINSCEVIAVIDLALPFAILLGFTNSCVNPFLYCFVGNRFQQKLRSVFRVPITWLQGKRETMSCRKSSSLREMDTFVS
Description: Antagonist activity at angiotensin 2 receptor in Sprague-Dawley rat uterus assessed as reduction of angiotensin 2-induced response pretreated for 2 mins followed by angiotensin 2 challenge for every 12 mins.

For experiment [1], the target named is Angiotensin II receptor (Rattus norvegicus) (UniProt P29089+P25095+P35351). Kind of experiment: Intrinsic myotropic activity at angiotensin 2 receptor in Sprague-Dawley rat uterus relative to [Ile5]angiotensin 2. A digest of the protocol:
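Isolated uterus from diethylstilbestrol-primed female Sprague-Dawley rats (150-250 g), challenged every 12 min. Activity expressed relative to [Ile5]angiotensin II (MRC Research Standard A, 70/302). Mean ± SEM, with the number of experiments given.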

The structures appear in SMILES notation. Square brackets hold non-standard residues; d marks the D form. Peptide text beside a SMILES is read from it. Sar = CNCC(=O)O

As usually defined, the pA2 is a measure of antagonist potency on a negative log scale. As for `CC[C@H](C)[C@H](NC(=O)[C@H](Cc1ccc(O)cc1)NC(=O)[C@@H](NC(=O)[C@H](CCCNC(=N)N)NC(=O)CNC)C(C)C)C(=O)N[C@@H](Cc1cnc[nH]1)C(=O)N(C)CC(=O)N[C@@H](C)C(=O)O` (H-[Sar]RVYIH[Sar]A-OH), the Activity in the experiment with Rattus norvegicus was 0.06%. At Angiotensin II receptor, the pA2 was 7. In experiment [1], this compound registered an Intrinsic activity of less than 0.1%.

`CC[C@H](C)[C@H](NC(=O)CN(C)C(=O)[C@H](Cc1cnc[nH]1)NC(=O)[C@@H](NC(=O)[C@H](Cc1ccc(O)cc1)NC(=O)[C@@H](NC(=O)[C@H](CCCNC(=N)N)NC(=O)CNC)C(C)C)[C@@H](C)CC)C(=O)O` came in with an Activity in the experiment with Rattus norvegicus of 0.7%. In addition, the pA2 at Angiotensin II receptor was 8.1. Further, the Intrinsic activity in experiment [1] was less than 0.1%.

As for `CC[C@H](C)[C@H](NC(=O)[C@H](Cc1ccc(O)cc1)NC(=O)[C@@H](NC(=O)[C@H](CCCNC(=N)N)NC(=O)CNC)C(C)C)C(=O)N[C@@H](Cc1cnc[nH]1)C(=O)N(C)CC(=O)N[C@@H](Cc1ccccc1)C(=O)O` (H-[Sar]RVYIH[Sar]F-OH), in the experiment on Rattus norvegicus, the Activity was 17%. The same compound had an Intrinsic activity in experiment [1] of 22%.

In turn, `CC[C@H](C)[C@H](NC(=O)[C@H](Cc1ccc(O)cc1)NC(=O)[C@@H](NC(=O)[C@H](CCCNC(=N)N)NC(=O)CNC)C(C)C)C(=O)N[C@@H](Cc1cnc[nH]1)C(=O)N(C)CC(=O)N[C@@H](CC(C)C)C(=O)O` (H-[Sar]RVYIH[Sar]L-OH) showed an Activity with Rattus norvegicus of 0.21%. The pA2 on Angiotensin II receptor was 7.4. In addition, the Intrinsic activity in experiment [1] was less than 0.1%.

In the experiment on Rattus norvegicus, `CC[C@H](C)[C@H](NC(=O)[C@@H]1CCCN1C(=O)[C@H](Cc1c[nH]cn1)NC(=O)[C@@H](NC(=O)[C@H](Cc1ccc(O)cc1)NC(=O)[C@@H](NC(=O)[C@H](CCCN=C(N)N)NC(=O)CNC)C(C)C)[C@@H](C)CC)C(=O)O` showed an Activity of 1.1%. Also, the Intrinsic activity in experiment [1] was less than 0.1%.

For the compound `CC[C@H](C)[C@H](NC(=O)[C@H](Cc1ccc(O)cc1)NC(=O)[C@@H](NC(=O)[C@H](CCCNC(=N)N)NC(=O)CNC)C(C)C)C(=O)N[C@@H](Cc1cnc[nH]1)C(=O)N(C)CC(=O)N[C@H](C(=O)O)[C@@H](C)OC` (H-[Sar]RVYIH[Sar]T(Me)-OH), the Activity in the experiment with Rattus norvegicus amounted to 0.13%. For the same compound, on Angiotensin II receptor, the pA2 stood at 7.4. In addition, the Intrinsic activity in experiment [1] was less than 0.1%.

On to `CCC(C)C(NC(=O)CN(C)C(=O)[C@H](Cc1cnc[nH]1)NC(=O)[C@@H](NC(=O)[C@H](Cc1ccc(O)cc1)NC(=O)[C@@H](NC(=O)[C@H](CCCNC(=N)N)NC(=O)CNC)C(C)C)[C@@H](C)CC)C(=O)O` (mixture of isomers), for which, in the experiment with Rattus norvegicus, the Activity is on record as 12.5%. Also, on Angiotensin II receptor, the pA2 is listed as 8.4. Further, the Intrinsic activity in experiment [1] is 0.7%.

As to `CC[C@H](C)[C@H](NC(=O)[C@H](Cc1ccc(O)cc1)NC(=O)[C@@H](NC(=O)[C@H](CCCNC(=N)N)NC(=O)CNC)C(C)C)C(=O)N[C@@H](Cc1cnc[nH]1)C(=O)N(C)CC(=O)N[C@@H](CCSC)C(=O)O` (H-[Sar]RVYIH[Sar]M-OH), in the experiment with Rattus norvegicus, the Activity is 0.82%. The pA2 at Angiotensin II receptor turned out to be 7.7. In experiment [1], this compound had an Intrinsic activity of less than 0.1%.
